From ChEMBL document CHEMBL1926514, “Pyridobenzothiazole derivatives as new chemotype targeting the HCV NS5B polymerase” (Bioorg Med Chem, 2012)
pEC50, pIC50: −log10 of the molar value. Calls of active or inactive are those of the source. The calls are words filed in the database; no cut-off is given here.

Experiments:
[1] = Cytotoxicity against human HuH5.2 cells after 72 hrs by MTS assay; format: cell-based, Huh-5-2
How it was run: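 Metabolic activity was read as absorbance at 498 nm, with OD converted to % of untreated controls. CC50 came from the dose–response curve as 50% reduction of metabolic activity.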

Hepatitis C virus [2] = assay: Antiviral activity against HCV genotype 1b infected in human HuH5.2 cells assessed as inhibition of […] after 72 hrs by luciferase reporter gene assay; format: functional, organism-based, Hepacivirus hominis; settings: Huh-5-2, 72 h
How it was run: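 Four-step 1-to-5 dilution series were tested for 72 h at 37 °C, 5% CO₂. Cells were washed with PBS and lysed 5 min at room temperature, and luciferase luminescence was read as % of untreated controls. EC50 and EC90 came from dose–response curves; at least three independent experiments.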

Hepatitis C virus [3] = assay: Inhibition of HCV genotype 1b recombinant NS5B Cdelta21 polymerase expressed in Escherichia coli assessed as [3H]UTP incorporation into RNA/RNA homopolymeric template (rA)40/(rU)20 after 40 mins by liquid scintillation counting; design: species or system Hepatitis C virus subtype 1b
How it was run: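 E. coli-expressed NS5BΔC21 (genotype 1b), purified on DEAE and heparin columns, was used at 25–50 nM. Buffer: 50 mM Tris–HCl pH 8.0, 1 mM DTT, 0.25 mg/mL BSA, 0.25 mM MnCl₂, with (rA)40/(rU)20 primer/template. Inhibitor was preincubated 5 min on ice with enzyme and RNA, then [³H]-UTP (37 Ci/mmol) was added for 40 min at 25 °C. Product was captured on DE-81 filters and counted by scintillation. IC50 is the mean of at least three experiments.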

Hepatitis C virus [4] = assay: Inhibition of HCV genotype 1b recombinant NS5B Cdelta21 polymerase expressed in Escherichia coli assessed as [3H]UTP incorporation into RNA/RNA homopolymeric template (rA)40/(rU)20 at 10 uM after 40 mins by liquid scintillation counting in presence of increase concentration of UTP; settings: Hepatitis C virus subtype 1b
How it was run: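 NS5BΔC21 [³H]-UTP incorporation assay on (rA)40/(rU)20 at 25 °C for 40 min, with filter-binding scintillation read-out. Inhibition was measured at varying UTP concentrations; inhibitor was preincubated 5 min on ice with enzyme and RNA template.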

Hepatitis C virus [5] = assay: Inhibition of HCV genotype 1b recombinant NS5B Cdelta21 polymerase expressed in Escherichia coli assessed as [3H]UTP incorporation into RNA/RNA homopolymeric template (rA)40/(rU)20 at 10 uM after 40 mins by liquid scintillation counting in presence of increase concentration of RNA primer/template; settings: Hepatitis C virus subtype 1b
How it was run: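 NS5BΔC21 [³H]-UTP incorporation assay on (rA)40/(rU)20 at 25 °C for 40 min, with DE-81 filter scintillation read-out. Inhibitor was held at a fixed subsaturating dose while the RNA primer/template was raised across two increasing doses; inhibitor was preincubated 5 min on ice with enzyme and RNA before UTP addition.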

Compound	pEC50 (Hepatitis C virus [2])	pIC50 (Hepatitis C virus [3])	CC50 at 72 h [1] [µM]	inhibition (Hepatitis C virus [4])	inhibition (Hepatitis C virus [5])
O=C(O)C1=CC(=C(c2ccc(O)c(C(=O)O)c2)c2ccc(O)c(C(=O)O)c2)C=CC1=O [AURINTRICARBOXYLIC ACID]		4.82			
O=C(O)c1cc(-c2ccccc2)c(=O)n2c1S(=O)(=O)c1ccc(OC3CCCCC3)cc1-2	4.25	4.72	> 100	Active	inactive
O=C(O)c1cc(-c2ccccc2)c(=O)n2c1S(=O)(=O)c1ccc(F)cc1-2	4.18	< 4.40	> 100		
CC(=O)c1cc(C(=O)O)c2sc3ccc(OC4CCCCC4)cc3n2c1=O	< 4.00	< 4.40	> 100		
O=C(O)c1ccc(=O)n2c1sc1ccc(OC3CCCCC3)cc12	< 4.00	< 4.40	> 100		

Continued, in another order:

pEC50 (Hepatitis C virus [2])	pIC50 (Hepatitis C virus [3])	Compound	CC50 at 72 h [1] [µM]	inhibition (Hepatitis C virus [4])	inhibition (Hepatitis C virus [5])
4.05	< 4.40	COc1ccc2c(c1)-n1c(c(C(=O)O)cc(-c3ccccc3)c1=O)S2(=O)=O	> 100		
< 4.25	4.64	O=C(O)c1cc(C2CCCCC2)c(=O)n2c1sc1ccc(OC3CCCCC3)cc12	> 56.5	Active	inactive
4.29	< 4.40	COc1ccc2sc3c(C(=O)O)cc(-c4ccccc4)c(=O)n3c2c1	51.8		
4.27	< 4.40	CC(C)CCOc1ccc2sc3c(C(=O)O)cc(-c4ccccc4)c(=O)n3c2c1	55		
4.27	< 4.40	O=C(O)c1cc(C2CCCCC2)c(=O)n2c1sc1ccccc12	> 100		
< 4.00	< 4.40	O=C(O)c1cc(-c2ccccc2)c(=O)n2c1sc1ccc(F)cc12	> 100		
< 4.00	4.96	O=C(O)c1cc(-c2ccccc2)c(=O)n2c1sc1ccc(OC3CCCCC3)cc12	> 100	Active	inactive
